From ChEMBL document CHEMBL1138751, “Dipeptidomimetic ketomethylene isosteres as pro-moieties for drug transport via the human intestinal di-/tripeptide transporter hPEPT1: design, synthesis, stability, and biological investigations” (J Med Chem, 2004) come the findings set out here.

For assay [1], the target named is T1, Solute carrier family 15 member 1 (Homo sapiens, UniProt P46059).
T1 sequence (P46059 whole entry): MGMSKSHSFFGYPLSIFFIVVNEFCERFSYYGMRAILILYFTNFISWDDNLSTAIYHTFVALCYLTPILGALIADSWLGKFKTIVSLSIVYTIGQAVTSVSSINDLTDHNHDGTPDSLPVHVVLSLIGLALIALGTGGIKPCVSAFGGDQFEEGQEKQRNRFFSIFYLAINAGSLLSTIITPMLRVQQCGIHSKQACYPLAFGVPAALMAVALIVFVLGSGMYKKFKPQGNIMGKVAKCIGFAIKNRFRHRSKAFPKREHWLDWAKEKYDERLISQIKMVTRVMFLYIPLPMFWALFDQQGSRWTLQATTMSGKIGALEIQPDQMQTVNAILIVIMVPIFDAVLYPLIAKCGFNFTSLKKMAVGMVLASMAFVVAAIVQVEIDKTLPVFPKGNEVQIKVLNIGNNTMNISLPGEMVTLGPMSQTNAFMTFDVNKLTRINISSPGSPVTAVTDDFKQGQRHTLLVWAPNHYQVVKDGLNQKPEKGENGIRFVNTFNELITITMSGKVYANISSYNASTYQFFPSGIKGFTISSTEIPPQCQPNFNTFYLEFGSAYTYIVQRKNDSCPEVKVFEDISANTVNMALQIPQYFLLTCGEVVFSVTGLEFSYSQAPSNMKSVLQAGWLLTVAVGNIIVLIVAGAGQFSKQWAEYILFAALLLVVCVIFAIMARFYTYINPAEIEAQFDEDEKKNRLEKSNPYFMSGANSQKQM
Nature of the assay: Inhibition of [14C]Gly-Sar transport by hPEPT1 in Caco-2 cell monolayers. Format: cell-based. The gist of the method:
(§1)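 Caco-2 monolayers on Transwell filters, used 25–27 days after seeding (TEER 354 ± 41 […]). Compound at varying concentrations plus 0.5 μCi [14C]-Gly-Sar in apical MES-buffered HBSS (pH 6.0, 0.05% BSA); HEPES buffer (pH 7.4) basolateral. Incubated 5 min at 37 °C with shaking, washed with ice-cold HBSS, and cell-associated radioactivity counted. Inhibition fitted to a Hill-type equation for IC50; Ki derived by Cheng–Prusoff using Gly-Sar Km 1.1 mM. Duplicates in three passages.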
In general terms: Caco-2 cells form a polarised layer with tight junctions and transporters.

The target of assay [2] is T1, Solute carrier family 15 member 1. Nature of the assay: Affinity for hPEPT1 in mature Caco-2 cell monolayers using [14C]-Gly-Sar. The gist of the method: as §1

The IC50 is the concentration at which inhibition is half-maximal. The term Ki denotes a dissociation constant, usually derived from enzyme kinetics or from competition with a known ligand. Lower therefore signals tighter binding. `CC(C)[C@H](N)C(=O)C[C@@H](CC(=O)OCc1ccccc1)C(=O)O` came in with a half-maximal inhibitory concentration (IC50) in assay [1] of 19 µM. In assay [2], this molecule gave a Ki of 19 µM.

In assay [1], `CC(C)[C@H](N)C(=O)CCC(=O)OCc1ccccc1` displayed an IC50 of 134 µM. The molecule also had an inhibition constant (Ki) in assay [2] of 133 µM.

Regarding `N[C@@H](Cc1ccccc1)C(=O)C[C@@H](CC(=O)OCc1ccccc1)C(=O)O`, the IC50 in assay [1] was found to be 69 µM. The molecule further showed a Ki in assay [2] of 68 µM.

In assay [1], `N[C@@H](Cc1ccccc1)C(=O)CCC(=O)OCc1ccccc1` registered an IC50 of 915 µM. In addition, the Ki in assay [2] was 905 µM.

`NC(CC(=O)OCc1ccccc1)C(=O)CCC(=O)O` (stereo not given) registered an IC50 in assay [1] of 422 µM. The molecule further yielded an inhibition constant Ki in assay [2] of 417 µM.
